Laboratory results published in ChEMBL document CHEMBL1143681, “Bifunctional [2',6'-dimethyl-L-tyrosine1]endomorphin-2 analogues substituted at position 3 with alkylated phenylalanine derivatives yield potent mixed mu-agonist/delta-antagonist and dual mu-agonist/delta-agonist opioid ligands” (J Med Chem, 2007).
Where a SMILES comes first, the peptide text is derived from it. [ ]: non-standard residue; d: D form. Dmt = Cc1cc(O)cc(C)c1C[C@H](N)C(=O)O

How the values were obtained:
[1] = biological target: Delta-type opioid receptor (Rattus norvegicus, UniProt P33533); assay: Displacement of [3H]deltorphin 2 from delta opioid receptor in Sprague-Dawley rat brain P2 synaptosome membrane; assay type: tissue-based
[2] = biological target: Opioid receptors; mu & delta (Rattus norvegicus) (UniProt P33533+P33535); assay: Selectivity for mu opioid receptor over delta opiod receptor in Sprague-Dawley rat brain P2 synaptosome membrane; assay type: tissue-based
[3] = biological target: Kappa-type opioid receptor (Cavia porcellus, UniProt P41144); assay: Displacement of [3H]U-69593 from kappa opioid receptor in Hartley guinea pig cerebellum P2 synaptosome membrane; assay type: tissue-based
Mu-type opioid receptor [4] = biological target: Mu-type opioid receptor (Rattus norvegicus, UniProt P33535); assay: Displacement of [3H]DAMGO from mu opioid receptor in Sprague-Dawley rat brain P2 synaptosome membrane; assay type: tissue-based
Method in brief: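 Competition binding at equilibrium (2.5 h, 22 °C) on Sprague-Dawley rat (150–160 g) brain P2 synaptosomes, preincubated 60 min at 22 °C to remove endogenous opioids. Radioligands: 3.5 nM [3H]DAMGO (μ) or 1.9 nM [3H]deltorphin-II (δ); nonspecific with 2 µM unlabeled peptide. GF/C filtration; duplicates, 5–8 doses, several preparations. Ki by Cheng-Prusoff (Kd 3.5 nM DAMGO, 1.4 nM deltorphin-II).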

[5] = biological target: T1, Delta-type opioid receptor (Mus musculus, UniProt P32300); assay: Agonist activity at delta opioid receptor in mouse vas deferens assessed as inhibition of electrically-stimulated muscle contraction; assay type: functional, tissue-based
Method in brief: (§1)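 Isolated tissue: myenteric plexus longitudinal muscle strips (2–3 cm) from small intestine of male Hartley guinea pigs (μ), or single mouse vas deferens (δ), in organ baths with balanced salt solution, pH 7.5. Inhibition of electrically evoked contraction; IC50 (nM) from dose-response curves, mean ± SE of five to six separate assays.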

Mu-type opioid receptor [6] = biological target: Mu-type opioid receptor (Cavia porcellus, UniProt P97266); assay: Agonist activity at mu opioid receptor in Hartley guinea pig ileum assessed as inhibition of electrically-stimulated muscle contraction; assay type: functional, tissue-based; method in brief: as §1
[7] = biological target: Delta-type opioid receptor (Mus musculus) (UniProt P32300); assay: Agonist activity at delta opioid receptor in mouse vas deferens assessed as inhibition of electrically-stimulated muscle contraction at 10000 nM; assay type: functional, tissue-based; design: scale not given: the % may be the effect or the level left
Method in brief: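 Mouse vas deferens in organ bath, physiological buffer pH 7.5; maximal inhibition of electrically evoked contraction recorded at 10,000 nM.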

[8] = biological target: T1, Delta-type opioid receptor; assay: Antagonist activity at delta opioid receptor in mouse vas deferens assessed as inhibition of deltorphin 2-induced response; assay type: functional, tissue-based; conditions: read-out: pA2 (converted)
Method in brief: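 Single mouse vas deferens in organ bath, pH 7.5 buffer; δ antagonism measured against deltorphin II-induced inhibition of electrically evoked contraction. pA2 from Schild plot: negative log molar concentration needed to double deltorphin II concentration for the original response.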

Sequence of Mu-type opioid receptor (Cavia porcellus, UniProt P97266) (P97266 whole entry): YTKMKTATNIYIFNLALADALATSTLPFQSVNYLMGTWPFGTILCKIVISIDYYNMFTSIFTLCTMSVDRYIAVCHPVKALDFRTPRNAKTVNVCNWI
Sequence of Opioid receptors; mu & delta (Rattus norvegicus) (P33533 whole entry, looked up): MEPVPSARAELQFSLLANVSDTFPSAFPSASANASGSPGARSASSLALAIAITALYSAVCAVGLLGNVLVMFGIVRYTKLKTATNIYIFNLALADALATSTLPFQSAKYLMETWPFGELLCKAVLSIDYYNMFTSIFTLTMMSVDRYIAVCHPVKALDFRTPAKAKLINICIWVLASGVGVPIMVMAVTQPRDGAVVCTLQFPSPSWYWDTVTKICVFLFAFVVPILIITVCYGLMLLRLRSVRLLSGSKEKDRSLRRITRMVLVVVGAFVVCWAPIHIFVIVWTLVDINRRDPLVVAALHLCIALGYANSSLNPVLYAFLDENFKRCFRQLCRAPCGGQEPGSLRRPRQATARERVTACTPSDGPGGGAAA
Sequence of Opioid receptors; mu & delta (Rattus norvegicus) (P33535 whole entry, looked up): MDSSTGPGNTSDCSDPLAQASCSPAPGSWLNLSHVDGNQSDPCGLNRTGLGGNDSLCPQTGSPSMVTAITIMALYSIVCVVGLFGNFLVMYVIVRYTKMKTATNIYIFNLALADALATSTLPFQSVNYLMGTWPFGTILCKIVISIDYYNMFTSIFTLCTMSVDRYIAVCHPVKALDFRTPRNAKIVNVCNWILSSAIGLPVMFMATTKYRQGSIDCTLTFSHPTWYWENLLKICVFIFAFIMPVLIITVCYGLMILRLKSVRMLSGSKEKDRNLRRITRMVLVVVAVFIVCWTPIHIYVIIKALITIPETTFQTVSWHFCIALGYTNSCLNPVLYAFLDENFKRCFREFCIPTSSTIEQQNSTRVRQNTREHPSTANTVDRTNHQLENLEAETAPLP
Sequence of Delta-type opioid receptor (Rattus norvegicus, UniProt P33533) (P33533 whole entry): as the sequence (P33533 whole entry, looked up) above
Sequence of Delta-type opioid receptor (Mus musculus) (P32300 whole entry): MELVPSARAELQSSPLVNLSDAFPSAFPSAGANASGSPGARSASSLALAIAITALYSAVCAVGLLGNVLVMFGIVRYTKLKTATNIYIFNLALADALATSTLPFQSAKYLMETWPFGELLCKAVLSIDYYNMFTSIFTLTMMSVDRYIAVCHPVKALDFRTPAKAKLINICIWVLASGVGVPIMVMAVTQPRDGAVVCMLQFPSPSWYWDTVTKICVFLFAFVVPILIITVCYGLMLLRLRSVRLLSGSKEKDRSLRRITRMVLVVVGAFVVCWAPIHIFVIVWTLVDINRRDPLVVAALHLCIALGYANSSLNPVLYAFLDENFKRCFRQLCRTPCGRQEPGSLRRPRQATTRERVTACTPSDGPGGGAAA
T1 sequence (P32300 whole entry): as above
Sequence of Kappa-type opioid receptor (P41144 whole entry): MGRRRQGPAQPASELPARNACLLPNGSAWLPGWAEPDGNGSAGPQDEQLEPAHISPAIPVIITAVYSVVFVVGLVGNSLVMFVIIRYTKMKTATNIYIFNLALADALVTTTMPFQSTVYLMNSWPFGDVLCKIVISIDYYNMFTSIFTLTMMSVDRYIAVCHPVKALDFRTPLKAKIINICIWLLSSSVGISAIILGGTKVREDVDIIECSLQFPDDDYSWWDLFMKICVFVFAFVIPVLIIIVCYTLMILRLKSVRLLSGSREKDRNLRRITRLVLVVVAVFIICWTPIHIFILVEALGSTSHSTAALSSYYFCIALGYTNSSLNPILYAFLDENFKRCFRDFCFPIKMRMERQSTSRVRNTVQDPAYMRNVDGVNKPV
Sequence of Mu-type opioid receptor (Rattus norvegicus, UniProt P33535) (P33535 whole entry): as the sequence (P33535 whole entry, looked up) above

Cc1cc(O)cc(C)c1C[C@H](N)C(=O)N1CCC[C@H]1C(=O)N[C@@H](Cc1c(C)cccc1C(C)C)C(=O)N[C@@H](Cc1ccccc1)C(N)=O
Ki [1]: 4.61 nM
Ratio Ki [2]: 14
Ki [3]: 205 nM
Ki (Mu-type opioid receptor [4]): 0.32 nM
IC50 [5]: 5.56 nM
IC50 (Mu-type opioid receptor [6]): 0.2 nM

Cc1cc(C)c(C[C@H](NC(=O)[C@@H]2CCCN2C(=O)[C@@H](N)Cc2c(C)cc(O)cc2C)C(=O)N[C@@H](Cc2ccccc2)C(N)=O)c(C)c1
Ki [1]: 1.83 nM
Ratio Ki [2]: 10
Ki [3]: 172 nM
Ki (Mu-type opioid receptor [4]): 0.18 nM
IC50 [5]: > 10000 nM
Activity [7]: > 22.2%
IC50 (Mu-type opioid receptor [6]): 0.21 nM
Kb [8]: 0.891 nM

Cc1ccccc1C[C@H](NC(=O)[C@@H]1CCCN1C(=O)[C@@H](N)Cc1ccc(O)cc1)C(=O)N[C@@H](Cc1ccccc1)C(N)=O
Ki [1]: 1740 nM
Ratio Ki [2]: 7880
Ki (Mu-type opioid receptor [4]): 0.22 nM
IC50 [5]: 15.7 nM
IC50 (Mu-type opioid receptor [6]): 1.33 nM

Cc1cccc(C)c1C[C@H](NC(=O)[C@@H]1CCCN1C(=O)[C@@H](N)Cc1c(C)cc(O)cc1C)C(=O)N[C@@H](Cc1ccccc1)C(N)=O
Ki [1]: 2.27 nM
Ratio Ki [2]: 33
Ki [3]: 94.2 nM
Ki (Mu-type opioid receptor [4]): 0.069 nM
IC50 (Mu-type opioid receptor [6]): 0.12 nM
Kb [8]: 7.08 nM

Cc1cc(C)c(C[C@H](NC(=O)[C@@H]2CCCN2C(=O)[C@@H](N)Cc2ccc(O)cc2)C(=O)N[C@@H](Cc2ccccc2)C(N)=O)c(C)c1
Ki [1]: 1360 nM
Ratio Ki [2]: 3090
Ki (Mu-type opioid receptor [4]): 0.44 nM
IC50 [5]: > 10000 nM
Activity [7]: > 36.2%
IC50 (Mu-type opioid receptor [6]): 1.9 nM

CCc1cccc(C)c1C[C@H](NC(=O)[C@@H]1CCCN1C(=O)[C@@H](N)Cc1c(C)cc(O)cc1C)C(=O)N[C@@H](Cc1ccccc1)C(N)=O
Ki [1]: 3.03 nM
Ratio Ki [2]: 14
Ki [3]: 278 nM
Ki (Mu-type opioid receptor [4]): 0.21 nM
IC50 [5]: 0.51 nM
IC50 (Mu-type opioid receptor [6]): 0.17 nM

Cc1cccc(C(C)C)c1C[C@H](NC(=O)[C@@H]1CCCN1C(=O)[C@@H](N)Cc1ccc(O)cc1)C(=O)N[C@@H](Cc1ccccc1)C(N)=O
Ki [1]: 543 nM
Ratio Ki [2]: 1220
Ki (Mu-type opioid receptor [4]): 0.45 nM
IC50 (Mu-type opioid receptor [6]): 2.74 nM

Cc1cc(O)cc(C)c1C[C@H](NC(=O)[C@@H]1CCCN1C(=O)[C@@H](N)Cc1ccc(O)cc1)C(=O)N[C@@H](Cc1ccccc1)C(N)=O (H-YP[Dmt]F-NH2)
Ki [1]: 3020 nM
Ki (Mu-type opioid receptor [4]): 2.63 nM
IC50 [5]: 978 nM
IC50 (Mu-type opioid receptor [6]): 541 nM

CCc1cccc(C)c1C[C@H](NC(=O)[C@@H]1CCCN1C(=O)[C@@H](N)Cc1ccc(O)cc1)C(=O)N[C@@H](Cc1ccccc1)C(N)=O
Ki [1]: 491 nM
Ratio Ki [2]: 1070
Ki (Mu-type opioid receptor [4]): 0.46 nM
IC50 [5]: 277 nM
IC50 (Mu-type opioid receptor [6]): 2.35 nM

Cc1cc(O)cc(C)c1C[C@H](NC(=O)[C@@H]1CCCN1C(=O)[C@@H](N)Cc1c(C)cc(O)cc1C)C(=O)N[C@@H](Cc1ccccc1)C(N)=O (H-[Dmt]P[Dmt]F-NH2)
Ki [1]: 80.8 nM
Ki [3]: 998 nM
Ki (Mu-type opioid receptor [4]): 0.092 nM
IC50 [5]: > 10000 nM
IC50 (Mu-type opioid receptor [6]): 1.94 nM
Kb [8]: 87.1 nM

Cc1ccccc1C[C@H](NC(=O)[C@@H]1CCCN1C(=O)[C@@H](N)Cc1c(C)cc(O)cc1C)C(=O)N[C@@H](Cc1ccccc1)C(N)=O
Ki [1]: 4.61 nM
Ratio Ki [2]: 26
Ki [3]: 176 nM
Ki (Mu-type opioid receptor [4]): 0.18 nM
IC50 [5]: > 10000 nM
Activity [7]: 0%
IC50 (Mu-type opioid receptor [6]): 0.16 nM
Kb [8]: 257 nM

Cc1cc(O)ccc1C[C@H](NC(=O)[C@@H]1CCCN1C(=O)[C@@H](N)Cc1c(C)cc(O)cc1C)C(=O)N[C@@H](Cc1ccccc1)C(N)=O
Ratio Ki [2]: 878
Activity [7]: < 1%

Cc1cc(O)cc(C)c1C[C@H](N)C(=O)N1CCC[C@H]1C(=O)N[C@@H](Cc1ccccc1)C(=O)N[C@@H](Cc1ccccc1)C(N)=O
Ki [1]: 99.2 nM
Ratio Ki [2]: 382
Ki [3]: 489 nM
Ki (Mu-type opioid receptor [4]): 0.26 nM
IC50 [5]: 0.59 nM
IC50 (Mu-type opioid receptor [6]): 0.26 nM

Cc1cccc(C)c1C[C@H](NC(=O)[C@@H]1CCCN1C(=O)[C@@H](N)Cc1ccc(O)cc1)C(=O)N[C@@H](Cc1ccccc1)C(N)=O
Ki [1]: 1440 nM
Ratio Ki [2]: 32700
Ki [3]: > 4000 nM
Ki (Mu-type opioid receptor [4]): 0.044 nM
IC50 [5]: 1.39 nM
IC50 (Mu-type opioid receptor [6]): 0.38 nM

Cc1cc(O)ccc1C[C@H](NC(=O)[C@@H]1CCCN1C(=O)[C@@H](N)Cc1ccc(O)cc1)C(=O)N[C@@H](Cc1ccccc1)C(N)=O
Ratio Ki [2]: 1150

Cc1cc(C)cc(C[C@H](NC(=O)[C@@H]2CCCN2C(=O)[C@@H](N)Cc2c(C)cc(O)cc2C)C(=O)N[C@@H](Cc2ccccc2)C(N)=O)c1
Ki [1]: 11.6 nM
Ratio Ki [2]: 105
Ki [3]: 830 nM
Ki (Mu-type opioid receptor [4]): 0.11 nM
IC50 [5]: > 10000 nM
Activity [7]: > 7.1%
IC50 (Mu-type opioid receptor [6]): 14.4 nM
Kb [8]: 170 nM

Cc1cc(C)cc(C[C@H](NC(=O)[C@@H]2CCCN2C(=O)[C@@H](N)Cc2ccc(O)cc2)C(=O)N[C@@H](Cc2ccccc2)C(N)=O)c1
Ki [1]: 3450 nM
Ratio Ki [2]: 558
Ki (Mu-type opioid receptor [4]): 6.19 nM
IC50 [5]: > 10000 nM
Activity [7]: > 8%
IC50 (Mu-type opioid receptor [6]): 389 nM
